≈ marks a conversion by molar mass, not a printed value. Calls of active or inactive are those of the source. The rule behind the calls is not given here.
How the values were obtained:
[1] = Antibacterial activity against Bartonella henselae Houston-1 infected in human HMEC1 cells assessed as intracellular bacterial load at 0.1 ug/mL incubated for 96 hrs followed by compound washout measured after 7 days relative to control; type: functional, Bartonella henselae str. Houston-1
How it was run: (§1)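 HMEC-1 cells grown in MCDB131 with 10% FBS, EGF and hydrocortisone were infected with B. henselae Houston-1 at MOI 100 for 4 h. Extracellular bacteria were killed with gentamicin (200 µg/ml, 1 h), then compound was added at 0.1 or 1.0 µg/ml for 96 h. After washing, cells were lysed with 0.1% saponin and lysates plated on chocolate agar for 7 days. CFU are given as a percentage of the media-only control.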

[2] = tested on: Bartonella quintana; assay: Antibacterial activity against Bartonella quintana ATCC VR358 at 20 ug per disc after 7 days by Kirby-Bauer disc diffusion assay; type: functional; details: ATCC VR358, 168 h, read-out: DIZ
How it was run: (§2)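 Each paper disk was loaded with 20 µl of a 1 mg/ml solution, dried for 20 min and stored desiccated at 4 °C. Growth from 4-day plates was suspended in heart infusion broth to McFarland 2.0 and swabbed onto chocolate agar (heart infusion agar base with 5% bovine hemoglobin). Plates were incubated 1 week at 37 °C in 5% CO2. Zone diameter was read to the nearest mm, in triplicate and averaged.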

[3] = tested on: Bacillus anthracis; assay: Antibacterial activity against Bacillus anthracis sterne at 50 ug per disc by Kirby-Bauer disc diffusion assay; type: functional; details: read-out: DIZ
How it was run: (§3)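 Kirby-Bauer disk diffusion with 50 µg compound per 6 mm paper disk. Organisms were grown and plated by an earlier method. The zone-of-inhibition diameter was recorded to the nearest mm and averaged over three independent experiments. No zone was reported as 6 mm, the disk diameter.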

[4] = tested on: Escherichia coli; assay: Antibacterial activity against Escherichia coli DH5alpha at 50 ug per disc by Kirby-Bauer disc diffusion assay; type: functional; details: DH5[alpha], read-out: DIZ
How it was run: (§4)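 Disks carried 50 µg of compound. Zone diameter was measured to the nearest mm and averaged over three independent experiments. A value of 6 mm, the disk diameter, was recorded where no inhibition was seen.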

[5] = tested on: Enterococcus faecalis; assay: Antibacterial activity against Enterococcus faecalis DS16 at 50 ug per disc by Kirby-Bauer disc diffusion assay; type: functional; details: read-out: DIZ; how it was run: as §4
[6] = tested on: Staphylococcus aureus; assay: Antibacterial activity against methicillin-resistant Staphylococcus aureus ATCC 43300; type: functional
How it was run: (§5)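 MIC against S. aureus strains was run by an earlier published procedure, tested in triplicate. Values were averaged and expressed as µg/ml of compound.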

[7] = tested on: Staphylococcus aureus; assay: Antibacterial activity against methicillin-resistant Staphylococcus aureus isolate CBD 635 at 50 ug per disc by Kirby-Bauer disc diffusion assay; type: functional; details: read-out: DIZ; how it was run: as §3
[8] = tested on: Bartonella elizabethae; assay: Antibacterial activity against Bartonella elizabethae F9251 at 20 ug per disc after 7 days by Kirby-Bauer disc diffusion assay; type: functional; details: F9251, 168 h, read-out: DIZ; how it was run: as §2
[9] = tested on: Staphylococcus aureus; assay: Antibacterial activity against methicillin-resistant Staphylococcus aureus isolate CBD 635; type: functional; how it was run: as §5
[10] = Antibacterial activity against Bartonella henselae Houston-1 infected in human HMEC1 cells assessed as intracellular bacterial load at 1 ug/mL incubated for 96 hrs followed by compound washout measured after 7 days relative to control; type: functional, Bartonella henselae str. Houston-1; how it was run: as §1
[11] = Antibacterial activity against Bartonella henselae ATCC 49882 after 7 days by agar dilution method; type: functional, Bartonella henselae str. Houston-1; details: ATCC 49882, 168 h
How it was run: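 Agar dilution on chocolate agar containing compound at 10.0, 1.0 and 0.1 µg/ml, with 2-fold steps at and below 1.0 µg/ml for compounds active there. Controls were DMSO-only and drug-free plates. 25 µl of a McFarland 2.0 suspension in heart infusion broth was spotted and incubated 7 days at 37 °C in 5% CO2. Growth was scored +/− on duplicate plates; triplicate results were averaged.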

[12] = Antibacterial activity against Bartonella henselae ATCC 49882 at 20 ug per disc after 7 days by Kirby-Bauer disc diffusion assay; type: functional, Bartonella henselae str. Houston-1; details: ATCC 49882, 168 h, read-out: DIZ; how it was run: as §2
[13] = tested on: Staphylococcus aureus; assay: Antibacterial activity against methicillin-susceptible Staphylococcus aureus SH1000; type: functional
How it was run: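 MIC in µg/ml, tested in triplicate and averaged, with ciprofloxacin as positive control.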

[14] = tested on: Bartonella vinsonii; assay: Antibacterial activity against Bartonella vinsonii ATCC VR152 at 20 ug per disc after 7 days by Kirby-Bauer disc diffusion assay; type: functional; details: ATCC VR152, 168 h, read-out: DIZ; how it was run: as §2
[15] = tested on: Bartonella henselae; assay: Antibacterial activity against Bartonella henselae infected in african green monkey Vero cells by immunofluorescence staining; type: functional
[16] = tested on: Staphylococcus aureus; assay: Antibacterial activity against methicillin-susceptible Staphylococcus aureus SH1000 at 2.5 fold MIC by serial dilution method; type: functional
How it was run: (§6)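 Tryptic soy agar contained compound at 1x, 1.5x, 2.0x or 2.5x the measured MSSA MIC. Cells from 1 ml of an overnight MSSA broth culture were pelleted, resuspended in 100 µl TSB and spread with glass beads. Inoculum cfu was counted by serial dilution onto drug-free agar. Total colonies from at least 3 replicates are reported; frequency is colonies divided by total inoculum.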

[17] = tested on: Staphylococcus aureus; assay: Antibacterial activity against methicillin-susceptible Staphylococcus aureus SH1000 at 2 fold MIC by serial dilution method; type: functional; how it was run: as §6
[18] = tested on: Escherichia coli; assay: Inhibition of Escherichia coli DNA gyrase-mediated formation of supercoiled form of pUC19 at 1 to 100 ug/mL by gel electrophoresis
How it was run: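 Relaxed circular pUC19 was incubated with purified E. coli DNA gyrase and compound for 1 h at 37 °C. Relaxed and supercoiled DNA were resolved and quantified by gel electrophoresis.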

[19] = tested on: Staphylococcus aureus; assay: Antibacterial activity against methicillin-susceptible Staphylococcus aureus SH1000 at MIC by serial dilution method; type: functional; how it was run: as §6
[20] = tested on: Staphylococcus aureus; assay: Antibacterial activity against methicillin-susceptible Staphylococcus aureus SH1000 at 1.5 fold MIC by serial dilution method; type: functional; how it was run: as §6

| Compound | Activity [1] | zone of inhibition at 20 µg/disc [2] | zone of inhibition at 50 µg/disc [3] | zone of inhibition at 50 µg/disc [4] | zone of inhibition at 50 µg/disc [5] | MIC [6] | zone of inhibition at 50 µg/disc [7] | zone of inhibition at 20 µg/disc [8] | MIC [9] | Activity [10] | MIC [11] | zone of inhibition at 20 µg/disc [12] | MIC [13] | zone of inhibition at 20 µg/disc [14] | MIC [15] | CFU/ml [16] | further results |
| --- | --- | --- | --- | --- | --- | --- | --- | --- | --- | --- | --- | --- | --- | --- | --- | --- | --- |
| CC(C)CC(=O)N1CCN(c2cc3c(cc2F)c(=O)c(C(=O)O)cn3C2CC2)CC1 | 32% | 36 mm | 70 mm | 36 mm | 32 mm | > 100 µg/mL | 28 mm | 37 mm | > 100 µg/mL | <=10% | 0.2 µg/mL (≈ 0.481 µM) | 62 mm | > 100 µg/mL | 40 mm |  |  |  |
| O=C(O)c1cn(C2CC2)c2cc(N3CCNCC3)c(F)cc2c1=O [CIPROFLOXACIN] |  | 6 mm | 42 mm | 43 mm | 31 mm | 15 µg/mL (≈ 45.3 µM) | 6 mm | 58 mm |  | <=10% | 0.5 µg/mL (≈ 1.51 µM) | 56 mm | 10 µg/mL (≈ 30.2 µM) | 58 mm | 15.2 µg/mL (≈ 45.9 µM) | 551 |  |
| C[C@H]1COc2c(N3CCN(C)CC3)c(F)cc3c(=O)c(C(=O)O)cn1c23.C[C@H]1COc2c(N3CCN(C)CC3)c(F)cc3c(=O)c(C(=O)O)cn1c23.O [LEVOFLOXACIN] |  |  |  |  |  |  |  |  |  |  |  |  |  |  | 0.84 µg/mL |  |  |
| CC(=O)N1CCN(c2cc3c(cc2F)c(=O)c(C(=O)O)cn3C2CC2)CC1 | 54% | 6 mm | 89 mm | 60 mm | 48 mm | 10 µg/mL (≈ 26.8 µM) | 24 mm | 58 mm | > 100 µg/mL | <=10% |  | 52 mm | 10 µg/mL (≈ 26.8 µM) |  |  | 0 | CFU/ml [17]: 101; gyrase inhibition (active/inactive) [18]: Active; CFU/ml [19]: 90; CFU/ml [20]: 41 |
| C[C@@H]1CN(c2c(F)c(N)c3c(=O)c(C(=O)O)cn(C4CC4)c3c2F)C[C@H](C)N1 [SPARFLOXACIN] |  |  |  |  |  |  |  |  |  |  |  |  |  |  | 6.4 µg/mL (≈ 16.3 µM) |  |  |
| CC1COc2c(N3CCN(C)CC3)c(F)cc3c(=O)c(C(=O)O)cn1c23 (centres undefined) [OFLOXACIN] |  |  |  |  |  |  |  |  |  |  |  |  |  |  | 5.6 µg/mL (≈ 15.5 µM) |  |  |
| CCCC(C)C(=O)N1CCN(c2cc3c(cc2F)c(=O)c(C(=O)O)cn3C2CC2)CC1 (centres undefined) |  | 24 mm | 67 mm | 33 mm | 33 mm | 1 µg/mL (≈ 2.33 µM) | 33 mm | 32 mm | > 100 µg/mL |  | 0.8 µg/mL (≈ 1.86 µM) | 37 mm | 10 µg/mL (≈ 23.3 µM) | 30 mm |  | 0 | CFU/ml [17]: 4; Activity [19]: inactive; CFU/ml [20]: 7 |
| CCC(C)(C)C(=O)N1CCN(c2cc3c(cc2F)c(=O)c(C(=O)O)cn3C2CC2)CC1 | 54% | 27 mm | 57 mm | 38 mm | 45 mm | 1 µg/mL (≈ 2.33 µM) | 31 mm | 32 mm | > 100 µg/mL | <=10% | 0.5 µg/mL (≈ 1.16 µM) | 41 mm | 5 µg/mL (≈ 11.6 µM) | 33 mm |  |  |  |
| CCC(=O)N1CCN(c2cc3c(cc2F)c(=O)c(C(=O)O)cn3C2CC2)CC1 |  | 58 mm | 86 mm | 57 mm | 46 mm | > 100 µg/mL | 20 mm | 57 mm | > 100 µg/mL | <=10% | 0.5 µg/mL (≈ 1.29 µM) | 56 mm | 40 µg/mL (≈ 103 µM) | 60 mm |  | 0 | gyrase inhibition (active/inactive) [18]: Active |
| CCCCCCCCCC(=O)N1CCN(c2cc3c(cc2F)c(=O)c(C(=O)O)cn3C2CC2)CC1 |  | 11 mm | 6 mm | 6 mm | 6 mm | 10 µg/mL (≈ 20.6 µM) | 34 mm | 9 mm | > 100 µg/mL |  | 5 µg/mL (≈ 10.3 µM) | 10 mm | 10 µg/mL (≈ 20.6 µM) | 9 mm |  |  | Activity [17]: inactive; Activity [16]: inactive; Activity [19]: inactive; Activity [20]: inactive |
